Reference: ChEMBL document CHEMBL1122796, “Synthesis and antihypertensive activity of 6,7-disubstituted trans-4-amino-3,4-dihydro-2,2-dimethyl-2H-1-benzopyran-3-ols” (1984)

What was measured:
Type in all cases: functional
Rattus norvegicus [1] = assay: Compound was evaluated for oral antihypertensive activity in spontaneously hypertensive rats at 0.3 mg/kg peroral administration
Method in brief: (§1)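 Conscious spontaneously hypertensive rats (Okamoto-derived, 14-24 weeks old, systolic BP ≥180 mmHg), usually six per compound. Dosed orally by needle into the esophagus as a solution or suspension in 1% w/v methylcellulose; doses as free base. Systolic BP measured by tail cuff, restrained at 33.5 ± 0.5 °C, each reading a mean of ≥6 recordings, predose and at 1-6 h.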

Rattus norvegicus [2] = assay: Compound was evaluated for oral antihypertensive activity in spontaneously hypertensive rats at 1 mg/kg peroral administration; method in brief: as §1
Rattus norvegicus [3] = assay: Compound was evaluated for oral antihypertensive activity in spontaneously hypertensive rats at 10 mg/kg peroral administration; method in brief: as §1
Rattus norvegicus [4] = assay: Compound was evaluated for oral antihypertensive activity in spontaneously hypertensive rats at 3 mg/kg peroral administration; method in brief: as §1
Rattus norvegicus [5] = assay: Compound was evaluated for oral antihypertensive activity in spontaneously hypertensive rats at 0.01 mg/kg peroral administration; method in brief: as §1
Rattus norvegicus [6] = assay: Compound was evaluated for oral antihypertensive activity in spontaneously hypertensive rats at 0.03 mg/kg peroral administration; method in brief: as §1
Rattus norvegicus [7] = assay: Compound was evaluated for oral antihypertensive activity in spontaneously hypertensive rats at 0.1 mg/kg peroral administration; method in brief: as §1
Rattus norvegicus [8] = assay: Compound was evaluated for antihypertensive activity in deoxy-corticosterone acetate (DOCA) treated hypertensive rats at 0.3 mg/kg peroral administration; conditions: route oral
Rattus norvegicus [9] = assay: Compound was evaluated for antihypertensive activity in deoxy-corticosterone acetate (DOCA) treated hypertensive rats at 1 mg/kg peroral administration; conditions: route oral
Rattus norvegicus [10] = assay: Compound was evaluated for antihypertensive activity in deoxy-corticosterone acetate (DOCA) treated hypertensive rats at 100 mg/kg peroral administration; conditions: route oral
Rattus norvegicus [11] = assay: Compound was evaluated for antihypertensive activity in deoxy-corticosterone acetate (DOCA) treated hypertensive rats at 10 mg/kg peroral administration; conditions: route oral
Rattus norvegicus [12] = assay: Compound was evaluated for oral antihypertensive activity in spontaneously hypertensive rats at 100 mg/kg peroral administration; method in brief: as §1
Rattus norvegicus [13] = assay: Compound was evaluated for antihypertensive activity in deoxy-corticosterone acetate (DOCA) treated hypertensive rats at 3 mg/kg peroral administration; conditions: route oral

Row | Structure (SMILES) | Max fall in blood pressure (Rattus norvegicus [1]) | Max fall in blood pressure (Rattus norvegicus [2]) | Max fall in blood pressure (Rattus norvegicus [3]) | Max fall in blood pressure (Rattus norvegicus [7]) | Max fall in blood pressure (Rattus norvegicus [9]) | other results
1 | CC(=O)Nc1cc2c(cc1C(N)=O)[C@@H](N1CCCCC1)[C@H](O)C(C)(C)O2 | 34 mmHg | 50 mmHg | – | – | – | –
2 | CC(=O)Nc1cc2c(cc1[N+](=O)[O-])OC(C)(C)[C@@H](O)[C@@H]2N1CCCCC1 | – | – | 89 mmHg | – | – | Max fall in blood pressure (Rattus norvegicus [4]): 44 mmHg
3 | CC1(C)Oc2cc(N)c([N+](=O)[O-])cc2[C@@H](N2CCCCC2)[C@@H]1O | 111 mmHg | – | – | 110 mmHg | – | Max fall in blood pressure (Rattus norvegicus [5]): 14 mmHg; Max fall in blood pressure (Rattus norvegicus [6]): 71 mmHg
4 | CC1(C)Oc2cc([N+](=O)[O-])c(N)cc2[C@@H](N2CCCCC2)[C@@H]1O | 42 mmHg | 67 mmHg | – | – | – | –
5 | CC(=O)Nc1cc2c(cc1C#N)[C@@H](N1CCCC1)[C@H](O)C(C)(C)O2 | 149 mmHg | – | – | 36 mmHg | – | –
6 | CC(=O)Nc1cc2c(cc1[N+](=O)[O-])OC(C)(C)[C@@H](O)[C@@H]2N1CCCC1 | – | – | 99 mmHg | – | – | Max fall in blood pressure (Rattus norvegicus [4]): 25 mmHg
7 | CC1(C)Oc2cc([N+](=O)[O-])c(N)cc2[C@@H](N2CCCC2)[C@@H]1O | 83 mmHg | 71 mmHg | – | 22 mmHg | – | –
8 | CC1(C)Oc2ccc(C#N)cc2C(N2CCCC2)[C@@H]1O.CS(=O)(=O)O (some centres not stated) | 41 mmHg | 61 mmHg | – | – | 43 mmHg | Max fall in blood pressure (Rattus norvegicus [8]): 15 mmHg
9 | CC1(C)Oc2cc(N)c(C#N)cc2[C@@H](N2CCCC2)[C@@H]1O | 115 mmHg | – | – | 54 mmHg | – | Max fall in blood pressure (Rattus norvegicus [6]): 40 mmHg
10 | CC(=O)Nc1cc2c(cc1[N+](=O)[O-])[C@@H](N1CCCCC1)[C@H](O)C(C)(C)O2 | 108 mmHg | – | – | 78 mmHg | – | –
11 | CC1(C)Oc2cc(N)c([N+](=O)[O-])cc2[C@@H](N2CCCC2)[C@@H]1O | – | – | – | 122 mmHg | – | Max fall in blood pressure (Rattus norvegicus [6]): 47 mmHg
12 | CC1(C)Oc2ccc(N)cc2C(N2CCCC2)[C@@H]1O.CS(=O)(=O)O (some centres not stated) | – | – | -10 mmHg | – | 6 mmHg | –
13 | CC1(C)Oc2ccc([N+](=O)[O-])cc2C(N2CCCC2)[C@@H]1O.Cl (some centres not stated) | 32 mmHg | 52 mmHg | – | – | 52 mmHg | –
14 | CC(=O)Nc1ccc2c(c1)C(N1CCCCC1)[C@H](O)C(C)(C)O2.Cl (some centres not stated) | – | – | 19 mmHg | – | – | Max fall in blood pressure (Rattus norvegicus [10]): 4 mmHg; Max fall in blood pressure (Rattus norvegicus [11]): 6 mmHg; Max fall in blood pressure (Rattus norvegicus [12]): 42 mmHg
15 | CC1(C)Oc2cc([N+](=O)[O-])ccc2C(N2CCCC2)[C@@H]1O.Cl (some centres not stated) | 17 mmHg | 83 mmHg | – | – | 44 mmHg | Max fall in blood pressure (Rattus norvegicus [13]): 90 mmHg
16 | CC1(C)Oc2ccc(C(N)=O)cc2C(N2CCCCC2)[C@@H]1O.Cl (some centres not stated) | – | 24 mmHg | 109 mmHg | – | 9 mmHg | Max fall in blood pressure (Rattus norvegicus [4]): 76 mmHg
17 | Cl.NNc1nncc2ccccc12 [HYDRALAZINE HYDROCHLORIDE] | – | 42 mmHg | 89 mmHg | – | 32 mmHg | Max fall in blood pressure (Rattus norvegicus [13]): 65 mmHg; Max fall in blood pressure (Rattus norvegicus [4]): 51 mmHg; Max fall in blood pressure (Rattus norvegicus [11]): 113 mmHg
18 | COC(=O)C1=C(C)NC(C)=C(C(=O)OC)C1c1ccccc1[N+](=O)[O-] [NIFEDIPINE] | 13 mmHg | 30 mmHg | – | – | 33 mmHg | Max fall in blood pressure (Rattus norvegicus [8]): 20 mmHg; Max fall in blood pressure (Rattus norvegicus [13]): 51 mmHg; Max fall in blood pressure (Rattus norvegicus [4]): 62 mmHg
